Columns and labels:
[1] = target: T1, Tyrosine-protein kinase ITK/TSK (Homo sapiens) (UniProt Q08881); assay: Inhibition of ITK at 1 uM
T1 sequence (whole entry): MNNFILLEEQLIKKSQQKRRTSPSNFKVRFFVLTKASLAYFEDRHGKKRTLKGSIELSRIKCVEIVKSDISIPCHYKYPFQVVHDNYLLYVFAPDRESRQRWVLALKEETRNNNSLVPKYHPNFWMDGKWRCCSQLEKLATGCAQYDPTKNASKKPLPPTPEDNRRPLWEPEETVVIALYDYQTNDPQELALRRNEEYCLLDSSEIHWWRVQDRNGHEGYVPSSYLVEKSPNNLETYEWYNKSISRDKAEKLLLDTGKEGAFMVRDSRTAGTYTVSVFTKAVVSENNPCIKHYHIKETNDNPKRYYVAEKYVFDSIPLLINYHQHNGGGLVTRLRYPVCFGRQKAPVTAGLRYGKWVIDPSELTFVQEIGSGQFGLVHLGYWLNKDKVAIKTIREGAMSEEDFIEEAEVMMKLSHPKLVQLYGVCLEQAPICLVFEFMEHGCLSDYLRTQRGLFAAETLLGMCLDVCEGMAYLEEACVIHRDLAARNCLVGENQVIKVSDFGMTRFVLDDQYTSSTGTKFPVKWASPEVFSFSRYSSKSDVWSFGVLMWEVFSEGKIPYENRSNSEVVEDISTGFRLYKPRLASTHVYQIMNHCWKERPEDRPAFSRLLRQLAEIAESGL
How it was run: (§1)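 Single-concentration screen on the Ambit KINOMEscan platform, run against a panel of 250–400 kinases. Per-kinase inhibition was also summarized as S(90), the fraction of kinases inhibited by more than 90%.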

[2] = test system: Mast/stem cell growth factor receptor Kit (Homo sapiens), P10721 [V559D,T670I]; assay: Inhibition of KIT V559D,T670I mutant at 1 uM; how it was run: as §1
[3] = target: T2, Serine/threonine-protein kinase STK11 (Homo sapiens) (UniProt Q15831); assay: Inhibition of LKB1 at 1 uM; how it was run: as §1
T2 sequence (whole entry): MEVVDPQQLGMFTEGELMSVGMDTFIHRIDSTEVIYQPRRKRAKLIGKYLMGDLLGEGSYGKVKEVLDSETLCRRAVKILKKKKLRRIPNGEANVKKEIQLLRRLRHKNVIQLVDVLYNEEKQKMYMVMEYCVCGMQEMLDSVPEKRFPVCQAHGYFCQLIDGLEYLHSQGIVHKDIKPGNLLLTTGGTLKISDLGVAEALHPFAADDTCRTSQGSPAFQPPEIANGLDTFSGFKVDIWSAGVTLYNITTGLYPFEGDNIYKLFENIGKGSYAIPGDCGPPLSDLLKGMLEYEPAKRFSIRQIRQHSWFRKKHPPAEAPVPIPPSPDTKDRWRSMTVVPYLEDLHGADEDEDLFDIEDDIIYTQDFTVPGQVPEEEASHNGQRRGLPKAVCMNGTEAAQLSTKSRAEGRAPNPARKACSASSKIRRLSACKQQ

[4] = target: T3, Serine/threonine-protein kinase D3 (Homo sapiens) (UniProt O94806); assay: Inhibition of PRKD3 at 1 uM
T3 sequence (whole entry): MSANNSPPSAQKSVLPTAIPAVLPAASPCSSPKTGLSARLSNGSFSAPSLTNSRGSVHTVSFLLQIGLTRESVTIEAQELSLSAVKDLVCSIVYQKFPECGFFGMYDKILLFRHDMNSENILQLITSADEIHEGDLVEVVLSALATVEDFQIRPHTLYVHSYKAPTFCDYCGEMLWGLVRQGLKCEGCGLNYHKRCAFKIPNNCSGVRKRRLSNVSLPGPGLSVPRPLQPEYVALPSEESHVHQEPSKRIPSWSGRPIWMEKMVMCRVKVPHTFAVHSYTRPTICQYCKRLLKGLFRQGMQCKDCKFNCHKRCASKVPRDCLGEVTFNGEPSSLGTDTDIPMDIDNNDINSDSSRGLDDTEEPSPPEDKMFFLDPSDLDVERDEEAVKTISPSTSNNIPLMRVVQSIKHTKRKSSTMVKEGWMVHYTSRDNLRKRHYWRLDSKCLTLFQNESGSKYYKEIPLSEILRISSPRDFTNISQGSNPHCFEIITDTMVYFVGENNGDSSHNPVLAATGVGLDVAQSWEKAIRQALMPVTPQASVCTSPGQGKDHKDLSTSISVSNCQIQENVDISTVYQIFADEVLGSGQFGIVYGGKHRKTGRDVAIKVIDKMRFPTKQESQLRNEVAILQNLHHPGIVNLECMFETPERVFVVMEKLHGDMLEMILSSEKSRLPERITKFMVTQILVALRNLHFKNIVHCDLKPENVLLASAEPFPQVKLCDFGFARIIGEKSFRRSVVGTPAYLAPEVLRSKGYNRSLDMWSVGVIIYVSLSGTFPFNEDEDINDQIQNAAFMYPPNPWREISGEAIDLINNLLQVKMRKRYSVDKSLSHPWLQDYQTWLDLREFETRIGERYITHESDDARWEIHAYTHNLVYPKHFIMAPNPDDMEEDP

[5] = target: STE20-like serine/threonine-protein kinase (Homo sapiens) (UniProt Q9H2G2); assay: Inhibition of SLK at 1 uM
[6] = target: Tyrosine-protein kinase SYK (Homo sapiens) (UniProt P43405); assay: Inhibition of SYK at 1 uM
[7] = test system: Tyrosine-protein kinase ABL1 (Homo sapiens), P00519 [H396P]; assay: Inhibition of ABL1 H396P mutant at 1 uM
How it was run: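 Ambit KINOMEscan screen at a single concentration across a 250–400 kinase panel, recorded as percent inhibition. Selectivity was expressed as S(90), the fraction of kinases inhibited >90%.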

[8] = target: Dual specificity protein kinase CLK3 (Homo sapiens) (UniProt P49761); assay: Inhibition of CLK3 at 1 uM
How it was run: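 Single-concentration screen using Ambit Bioscience KINOMEscan technology across a panel of 250–400 kinases. Per-kinase inhibition from this screen was summarized as S(90), the fraction of kinases inhibited by more than 90%.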

Sequence of STE20-like serine/threonine-protein kinase (Homo sapiens) (Q9H2G2 whole entry, looked up): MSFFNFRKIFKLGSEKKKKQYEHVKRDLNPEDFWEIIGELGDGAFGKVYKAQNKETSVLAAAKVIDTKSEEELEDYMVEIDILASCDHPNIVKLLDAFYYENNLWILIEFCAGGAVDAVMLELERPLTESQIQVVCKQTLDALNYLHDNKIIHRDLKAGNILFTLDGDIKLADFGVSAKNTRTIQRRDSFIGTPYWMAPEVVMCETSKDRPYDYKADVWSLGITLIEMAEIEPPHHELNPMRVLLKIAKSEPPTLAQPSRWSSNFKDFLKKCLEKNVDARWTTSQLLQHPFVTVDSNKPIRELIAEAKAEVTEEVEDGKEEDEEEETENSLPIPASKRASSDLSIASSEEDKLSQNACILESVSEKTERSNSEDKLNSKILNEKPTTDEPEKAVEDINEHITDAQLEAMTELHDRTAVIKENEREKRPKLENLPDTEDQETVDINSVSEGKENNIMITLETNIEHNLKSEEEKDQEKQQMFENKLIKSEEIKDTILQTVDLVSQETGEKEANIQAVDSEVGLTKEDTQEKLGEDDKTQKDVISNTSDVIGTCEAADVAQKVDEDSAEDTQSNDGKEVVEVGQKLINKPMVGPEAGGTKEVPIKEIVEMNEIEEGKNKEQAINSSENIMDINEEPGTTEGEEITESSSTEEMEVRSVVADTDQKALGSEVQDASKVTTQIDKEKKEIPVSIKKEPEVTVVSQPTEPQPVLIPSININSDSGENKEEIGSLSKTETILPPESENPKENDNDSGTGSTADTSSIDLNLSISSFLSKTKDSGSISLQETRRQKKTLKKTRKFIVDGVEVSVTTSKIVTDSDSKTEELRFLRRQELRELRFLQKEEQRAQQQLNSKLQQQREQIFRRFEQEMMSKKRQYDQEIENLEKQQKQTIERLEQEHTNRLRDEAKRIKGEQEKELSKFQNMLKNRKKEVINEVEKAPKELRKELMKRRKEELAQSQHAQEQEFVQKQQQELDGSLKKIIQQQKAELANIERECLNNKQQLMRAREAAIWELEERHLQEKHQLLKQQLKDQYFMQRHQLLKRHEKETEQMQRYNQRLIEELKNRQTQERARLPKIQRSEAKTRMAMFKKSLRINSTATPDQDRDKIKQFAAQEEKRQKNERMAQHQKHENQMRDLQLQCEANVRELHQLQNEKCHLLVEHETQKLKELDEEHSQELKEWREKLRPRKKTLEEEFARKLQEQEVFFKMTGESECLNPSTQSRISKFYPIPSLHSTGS
Sequence of Dual specificity protein kinase CLK3 (Homo sapiens) (P49761 whole entry, looked up): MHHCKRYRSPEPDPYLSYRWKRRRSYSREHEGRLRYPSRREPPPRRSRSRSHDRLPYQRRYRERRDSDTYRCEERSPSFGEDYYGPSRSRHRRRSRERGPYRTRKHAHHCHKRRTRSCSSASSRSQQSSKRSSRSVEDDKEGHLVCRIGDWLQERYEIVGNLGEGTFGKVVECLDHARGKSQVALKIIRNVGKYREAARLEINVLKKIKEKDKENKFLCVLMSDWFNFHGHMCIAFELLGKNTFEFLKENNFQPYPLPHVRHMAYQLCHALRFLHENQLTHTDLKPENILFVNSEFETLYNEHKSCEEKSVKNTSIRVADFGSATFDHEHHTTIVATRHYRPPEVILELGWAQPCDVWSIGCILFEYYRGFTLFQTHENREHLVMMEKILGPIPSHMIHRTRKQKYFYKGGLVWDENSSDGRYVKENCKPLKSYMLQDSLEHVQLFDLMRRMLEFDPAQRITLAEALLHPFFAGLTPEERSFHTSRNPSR
Sequence of Mast/stem cell growth factor receptor Kit (Homo sapiens), P10721 [V559D,T670I] (P10721 whole entry V559D/T670I): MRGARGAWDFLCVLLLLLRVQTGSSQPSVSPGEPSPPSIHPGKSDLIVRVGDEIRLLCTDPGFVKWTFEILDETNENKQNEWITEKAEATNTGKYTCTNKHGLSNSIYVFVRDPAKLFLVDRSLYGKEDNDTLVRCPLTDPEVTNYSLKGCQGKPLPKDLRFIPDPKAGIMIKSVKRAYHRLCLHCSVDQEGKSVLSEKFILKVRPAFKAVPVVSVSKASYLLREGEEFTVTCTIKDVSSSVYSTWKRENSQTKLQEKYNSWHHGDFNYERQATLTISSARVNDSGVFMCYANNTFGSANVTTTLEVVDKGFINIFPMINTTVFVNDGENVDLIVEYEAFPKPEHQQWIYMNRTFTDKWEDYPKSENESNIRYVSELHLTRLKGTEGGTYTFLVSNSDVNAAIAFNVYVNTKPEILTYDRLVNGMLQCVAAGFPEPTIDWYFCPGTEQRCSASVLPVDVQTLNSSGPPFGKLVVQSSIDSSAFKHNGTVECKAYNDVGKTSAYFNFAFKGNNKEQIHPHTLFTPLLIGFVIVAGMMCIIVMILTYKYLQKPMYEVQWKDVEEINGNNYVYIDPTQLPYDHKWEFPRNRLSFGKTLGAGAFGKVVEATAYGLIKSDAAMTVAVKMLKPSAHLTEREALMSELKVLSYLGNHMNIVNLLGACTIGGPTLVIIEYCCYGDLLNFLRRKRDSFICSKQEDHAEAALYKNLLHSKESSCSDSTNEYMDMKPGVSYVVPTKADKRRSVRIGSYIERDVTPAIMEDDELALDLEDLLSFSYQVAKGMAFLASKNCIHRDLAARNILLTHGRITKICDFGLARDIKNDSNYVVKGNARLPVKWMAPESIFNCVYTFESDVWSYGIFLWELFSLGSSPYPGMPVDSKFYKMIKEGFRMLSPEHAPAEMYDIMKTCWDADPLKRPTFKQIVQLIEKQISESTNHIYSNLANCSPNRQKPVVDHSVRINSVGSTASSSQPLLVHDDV

| inhibition [1] [%] | inhibition [2] [%] | inhibition [3] [%] | inhibition [4] [%] | inhibition [5] [%] | inhibition [6] [%] | inhibition [7] [%] | inhibition [8] [%] | SMILES |
| --- | --- | --- | --- | --- | --- | --- | --- | --- |
| < 50 | < 50 | < 50 | < 50 | < 50 | < 50 | < 50 | < 50 | CN1CCN(c2ccc(-c3cnc4c(c3)N(Cc3cc(Cl)ccc3C(F)(F)F)CCN4)cn2)CC1 |
| < 50 | < 50 | < 50 |  | < 50 | < 50 | < 50 | < 50 | O=C(c1ccc(-c2cnc3c(c2)N(Cc2cc(Cl)ccc2C(F)(F)F)CCN3)cc1)N1CCCCC1 |
| < 50 | 84 | < 50 | < 50 | < 50 | < 50 | < 50 | < 50 | FC(F)(F)c1ccc(Cl)cc1CN1CCNc2ncc(-c3ccnc(N4CCNCC4)c3)cc21 |
| < 50 | < 50 | < 50 | < 50 | < 50 | < 50 | < 50 | < 50 | CC(=O)N1CCN(c2cc(-c3cnc4c(c3)N(Cc3cc(Cl)ccc3C(F)(F)F)CCN4)ccn2)CC1 |
| < 50 | < 50 | < 50 |  | < 50 | < 50 | < 50 | < 50 | O=C(O)c1ccc(-c2cnc3c(c2)N(Cc2cc(Cl)ccc2C(F)(F)F)CCN3)cc1 |

Further lines, the molecule ahead of its results:

| SMILES | inhibition [1] [%] | inhibition [2] [%] | inhibition [3] [%] | inhibition [4] [%] | inhibition [5] [%] | inhibition [6] [%] | inhibition [7] [%] | inhibition [8] [%] |
| --- | --- | --- | --- | --- | --- | --- | --- | --- |
| CN1CCN(c2ccc(-c3cnc4c(c3)N(Cc3cc(Cl)ccc3Cl)CCN4)cn2)CC1 | < 50 | < 50 | < 50 | < 50 | < 50 | < 50 | < 50 | < 50 |
| COC1CCN(C(=O)c2ccc(-c3cnc4c(c3)N(Cc3cc(Cl)ccc3C(F)(F)F)CCN4)cc2)CC1 | < 50 | < 50 | < 50 |  | < 50 | < 50 | < 50 | < 50 |
| O=C(c1ccc(-c2cnc3c(c2)N(Cc2cc(Cl)ccc2C(F)(F)F)CCN3)cc1)N1CCC(N2CCCC2)CC1 | < 50 | < 50 | < 50 |  | < 50 | < 50 | < 50 | < 50 |
| CN1CCN(c2ccc(-c3cnc4c(c3)N(Cc3c(F)ccc(F)c3Cl)CCN4)cn2)CC1 | < 50 | < 50 | < 50 | < 50 | < 50 | < 50 | 85 | < 50 |
| CN1CCN(c2ccc(-c3cnc4c(c3)N(Cc3cc(F)ccc3F)CCN4)cn2)CC1 | < 50 | < 50 | < 50 | < 50 | < 50 | < 50 | 58.5 | < 50 |

— ChEMBL document CHEMBL1165965, “Synthesis and structure-activity relationships of 1,2,3,4-tetrahydropyrido[2,3-b]pyrazines as potent and selective inhibitors of the anaplastic lymphoma kinase” (Bioorg Med Chem, 2010)
